Laboratory results: ChEMBL document CHEMBL1127615, “5,7-Dimethoxy-3-(4-pyridinyl)quinoline is a potent and selective inhibitor of human vascular beta-type platelet-derived growth factor receptor tyrosine kinase” (J Med Chem, 1994)

Assays:
[1] = Inhibition of vascular smooth muscle cell proliferation by [3H]thymidine incorporation; format: functional; settings: Homo sapiens
Summary of the method: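 Primary human vascular smooth muscle cells, serum-starved 48 h, then inhibitor for 2 h, PDGF-BB (10 ng/mL) for 24 h, then [3H]thymidine (0.5 μCi/mL) for 24 h more. Cells were washed with ice-cold 5% TCA, extracted with 0.1 N NaOH (30 min, 25 °C), neutralized and counted. Inhibition is relative to vehicle (≤0.5% DMSO).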

Protein kinase C (PKC) = assay: Inhibition of Serine/threonine protein kinases C; format: protein assay, Homo sapiens
[2] = target: Tyrosine-protein kinase Lck (Homo sapiens, UniProt P06239); assay: Inhibition of p56 lck kinase
Tyrosine-protein kinase Lck, sequence (P06239 whole entry): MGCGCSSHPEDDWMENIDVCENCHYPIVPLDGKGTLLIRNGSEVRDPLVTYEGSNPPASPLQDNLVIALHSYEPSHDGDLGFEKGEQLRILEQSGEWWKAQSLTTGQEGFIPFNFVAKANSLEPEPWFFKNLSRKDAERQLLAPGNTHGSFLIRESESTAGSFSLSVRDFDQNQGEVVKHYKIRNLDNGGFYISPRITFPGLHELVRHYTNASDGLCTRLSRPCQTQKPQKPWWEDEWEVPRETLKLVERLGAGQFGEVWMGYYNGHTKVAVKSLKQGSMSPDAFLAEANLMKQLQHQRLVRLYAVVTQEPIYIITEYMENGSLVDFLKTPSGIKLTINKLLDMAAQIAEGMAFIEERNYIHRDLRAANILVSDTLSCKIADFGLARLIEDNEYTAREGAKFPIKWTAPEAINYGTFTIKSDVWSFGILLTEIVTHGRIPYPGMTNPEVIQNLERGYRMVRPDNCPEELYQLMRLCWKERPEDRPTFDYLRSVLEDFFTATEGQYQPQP

[3] = target: Receptor tyrosine-protein kinase erbB-2 (Homo sapiens, UniProt P04626); assay: Inhibition of erbB2 receptor
Receptor tyrosine-protein kinase erbB-2, sequence (P04626 whole entry): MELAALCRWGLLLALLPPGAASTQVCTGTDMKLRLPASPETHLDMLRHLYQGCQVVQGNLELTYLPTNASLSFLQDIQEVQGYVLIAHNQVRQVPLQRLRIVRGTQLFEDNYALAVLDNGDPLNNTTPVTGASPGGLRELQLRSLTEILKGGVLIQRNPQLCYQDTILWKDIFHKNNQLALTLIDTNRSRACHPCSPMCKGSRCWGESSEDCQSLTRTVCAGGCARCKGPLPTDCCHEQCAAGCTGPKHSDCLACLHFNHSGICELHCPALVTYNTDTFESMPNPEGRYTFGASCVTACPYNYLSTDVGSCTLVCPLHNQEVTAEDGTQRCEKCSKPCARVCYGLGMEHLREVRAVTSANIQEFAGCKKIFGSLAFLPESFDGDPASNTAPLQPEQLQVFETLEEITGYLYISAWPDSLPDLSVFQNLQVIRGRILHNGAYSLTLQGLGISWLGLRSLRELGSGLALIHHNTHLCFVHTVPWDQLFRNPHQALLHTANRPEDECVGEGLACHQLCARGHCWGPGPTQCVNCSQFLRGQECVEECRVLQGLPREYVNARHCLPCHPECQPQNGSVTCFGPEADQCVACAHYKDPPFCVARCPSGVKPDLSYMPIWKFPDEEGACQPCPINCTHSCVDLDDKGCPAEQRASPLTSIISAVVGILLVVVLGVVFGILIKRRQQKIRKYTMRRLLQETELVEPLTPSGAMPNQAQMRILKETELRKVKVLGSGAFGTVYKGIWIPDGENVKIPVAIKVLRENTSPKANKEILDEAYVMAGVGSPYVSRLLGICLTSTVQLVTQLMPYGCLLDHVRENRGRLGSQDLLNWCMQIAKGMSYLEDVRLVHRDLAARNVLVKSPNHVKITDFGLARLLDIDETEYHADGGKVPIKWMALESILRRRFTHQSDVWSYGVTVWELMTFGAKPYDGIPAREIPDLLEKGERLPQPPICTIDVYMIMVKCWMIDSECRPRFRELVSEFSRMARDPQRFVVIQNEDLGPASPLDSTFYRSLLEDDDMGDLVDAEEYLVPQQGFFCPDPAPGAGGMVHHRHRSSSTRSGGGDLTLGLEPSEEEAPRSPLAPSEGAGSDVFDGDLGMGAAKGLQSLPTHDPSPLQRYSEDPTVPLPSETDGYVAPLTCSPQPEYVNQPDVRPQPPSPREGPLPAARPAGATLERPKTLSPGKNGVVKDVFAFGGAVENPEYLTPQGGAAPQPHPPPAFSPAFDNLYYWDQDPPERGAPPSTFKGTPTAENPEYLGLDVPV

[4] = target: Platelet-derived growth factor receptor (Homo sapiens, UniProt P09619+P16234); assay: Inhibition of Platelet-derived growth factor receptor tyrosine kinase; format: protein-complex assay

Row | Compound | IC50 (Protein kinase C (PKC)) [µM] | IC50 [2] [µM] | IC50 [3] [µM] | IC50 [4] [µM] | IC50 [1] [µM]
1 | COc1cc2cc(-c3ccncc3)cnc2cc1OC | > 10 | > 10 | > 10 | – | 1.8
2 | COc1ccc2ncc(-c3ccncc3)c(C)c2c1 | – | – | – | > 50 | –
3 | Oc1ccc2cc(-c3ccncc3)cnc2c1 | – | – | – | 9.2 | > 10
4 | COc1cc(OC)c2cc(-c3ccncc3)cnc2c1 | > 10 | – | > 10 | – | 0.9
5 | Oc1cc2cc(-c3ccncc3)cnc2cc1O | > 10 | – | – | 36 | –
6 | COc1ccc2c(C)c(-c3ccncc3)cnc2c1 | – | – | – | > 50 | –
7 | c1ccc2ncc(-c3ccncc3)cc2c1 | – | – | – | 1.5 | –

Now from value to compound, other results behind:

Row | IC50 (Protein kinase C (PKC)) [µM] | IC50 [2] [µM] | IC50 [3] [µM] | IC50 [4] [µM] | Compound | IC50 [1] [µM]
8 | – | – | – | 0.6 | COc1ccc2cc(-c3ccncc3)cnc2c1 | 6.5
9 | > 10 | – | – | 0.3 | Clc1ccc2cc(-c3ccncc3)cnc2c1 | –
10 | – | – | – | 0.4 | COc1cc2ncc(-c3ccncc3)cc2c(OC)c1OC | 3.5
11 | – | – | – | 1.3 | Oc1cc(O)c2cc(-c3ccncc3)cnc2c1 | 5.5
12 | – | – | – | 0.4 | COc1ccc2ncc(-c3ccncc3)cc2c1 | –
